Assay [1] concerns Rattus norvegicus. Put plainly: Contralateral turning characteristic of dopamine agonist was measured in rat at 10 Po mg/kg dose. The class given is functional. A digest of the protocol: (§1)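 Male Sprague-Dawley rats with unilateral 6-OHDA nigrostriatal lesions, groups of 4-5, reused at least 1 week apart. Dosed po or sc as stated, placed at once in a rotometer, and rotation recorded continuously until it stopped. Readout is total contralateral turns (mean ± SEM). Doses given as base.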

Assay [2] has as its system Rattus norvegicus. As to the kind of experiment: Compound was evaluated for its ability to induce locomotion in rats rendered akinetic by bilateral anterolateral hyphalamic injection of 6-OHDA at 2.5 mg/kg dose after sc administration. The class given is functional. Particulars: route subcutaneous. Put shortly:
(§2)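 Male Sprague-Dawley rats with 6-OHDA lesions of the anterolateral hypothalamus on both sides; tested 4 days after lesioning. Compound given sc, then rats placed in an open field. Ambulation recorded in 2-min periods across 2 h; one score = all four limbs placed in one square. Readout is the cumulative ambulation score (mean ± SEM).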

Assay [3] concerns Rattus norvegicus. As to the kind of experiment: Contralateral turning characteristic of dopamine agonist was measured in rat at 10 Sc mg/kg dose. The class given is functional. A digest of the protocol:
as §1

A further assay has as its system Mus musculus. Put plainly: Compound was tested for its ability to antagonize the catalepsy produced in mice after sc administration. The assay is classed as functional. Put shortly:
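Male Swiss albino mice (21-25 g), groups of 10-12. Reserpine 5 mg/kg ip given 17 h before sc test drug. Catalepsy checked before dosing and at 0.5, 1, 2, 3.5 and 5 h: mouse placed on a rubber stopper (5 cm diameter, 2.5 cm high) for 3 min; staying on counts as cataleptic. Quantal ED50 = dose reversing catalepsy in 50% of mice.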

Assay [4] has as its target Dopamine receptor (Rattus norvegicus) (UniProt P25115+P19020+P30729+P18901+P61169). Put plainly: Dopamine receptor agonistic activity measured as Contralateral turning characteristic was measured in rat at 2.5 Sc mg/kg dose. The class given is functional, organism-based. A digest of the protocol: as §1
Assay [5] deals with Rattus norvegicus. As to the kind of experiment: Compound was evaluated for its ability to induce locomotion in rats rendered akinetic by bilateral anterolateral hyphalamic injection of 6-OHDA at 10 mg/kg dose after sc administration. The conditions noted are these: route subcutaneous. The assay is classed as functional. A digest of the protocol:
as §2

In assay [6] the test system is Rattus norvegicus. Put plainly: Compound was evaluated for its ability to induce locomotion in rats rendered akinetic by bilateral anterolateral hyphalamic injection of 6-OHDA at 30 mg/kg dose after sc administration; I=Inactive. The assay is classed as functional, organism-based. Details: dose 30 mg/kg. A digest of the protocol:
as §2

Assay [7] concerns Rattus norvegicus. As to the kind of experiment: Effect of pretreatment with alpha-MPT on the rotational behavior induced by the compound (5 mg/kg, sc) in rats with 6-OHDA induced lesions (indicates that it acted directly on DA receptors). The class given is functional.
In assay [8] the test system is Rattus norvegicus. As to the kind of experiment: Ability to induce locomotion in rats rendered akinetic by bilateral anterolateral hyphalamic injection of 6-OHDA at 2.5 mg/kg dose after sc administration. The assay is classed as functional. The conditions noted are these: route subcutaneous. Put shortly: as §2
Assay [9] relates to Rattus norvegicus. As to the kind of experiment: Contralateral turning characteristic was measured in rat at 5 po mg/kg dose. The assay is classed as functional. Put shortly: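 Male Sprague-Dawley rats with unilateral 6-OHDA lesions of the nigrostriatal pathway, in groups of 4-5, were reused at intervals of at least 1 week. After dosing, each rat was placed straight into a rotometer and recorded continuously until rotation ceased. Result is total contralateral turns, mean ± SEM. Doses refer to the base.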

The test system of assay [10] is Rattus norvegicus. As to the kind of experiment: Compound was evaluated for its ability to induce locomotion in rats rendered akinetic by bilateral anterolateral hyphalamic injection of 6-OHDA at 10 Po mg/kg dose after sc administration. The class given is functional. Put shortly:
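Male Sprague-Dawley rats with bilateral 6-OHDA lesions of the anterolateral hypothalamus were tested 4 days after lesioning, dosed, and placed in an open field. Ambulation (all four limbs placed in one square = one score) was counted over six 2-min periods within 2 h. Result is the cumulative ambulation score, mean ± SEM. Doses refer to the base.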

Experimental findings from ChEMBL document CHEMBL1123170, “Drug design via pharmacophore identification. Dopaminergic activity of 3H-benz[e]indol-8-amines and their mode of interaction with the dopamine receptor” (1986) are described below.

Active and inactive are the calls of the source. The calls are words filed in the database; no cut-off is given here. Bounds are passed on as bounds.

Broadly, the ED50 is the dose that gives a 50% effect, or the effect in half of the subjects. Read a high ED50 as weaker potency. In the case of `CN(C)C1CCc2ccc3[nH]ccc3c2C1` (stereo not given), the Activity in the assay with Rattus norvegicus [1] is 4947; in the assay with Rattus norvegicus [3], 4540. This molecule gave an Ambulation score in the assay on Rattus norvegicus [2] of 378. The molecule further yielded an ED50 in the assay on Mus musculus of 5.8 mg/kg.
Turning to `CCCN(CCC)C1CCc2ccc3c(ccn3C)c2C1` (stereo not given), the Activity in assay [4] is less than 300. In the assay with Rattus norvegicus [5], this molecule came in with an Ambulation score of less than 100. In the assay on Mus musculus, this molecule registered an ED50 of 5 mg/kg.
For `CN(C)C1CCc2ccc3c(ccn3C)c2C1` (stereo not given), the Ambulation score result in the assay on Rattus norvegicus [6] is “inactive”. For the same molecule, in the assay with Mus musculus, the ED50 was more than 30 mg/kg.
For the molecule `CCCN(CCC)C1CCc2ccc3[nH]ccc3c2C1` (stereo not given), the Activity with Rattus norvegicus [7] is reported as 3460. This molecule had an Ambulation score with Rattus norvegicus [8] of 287. Moreover, in the assay with Mus musculus, the ED50 came out at 2.3 mg/kg.
Take `CC(C)C[C@H]1C(=O)N2CCC[C@H]2[C@]2(O)O[C@](NC(=O)[C@@H]3C=C4c5cccc6[nH]c(Br)c(c56)C[C@H]4N(C)C3)(C(C)C)C(=O)N12` [BROMOCRIPTINE]: the Activity in the assay with Rattus norvegicus [9] was found to be 1805. For the same molecule, the Ambulation score with Rattus norvegicus [10] is reported as 112. This molecule registered an ED50 with Mus musculus of 2.3 mg/kg.
